From ChEMBL document CHEMBL3091303, “1,3-Dialkyl-substituted tetrahydropyrimido[1,2-f]purine-2,4-diones as multiple target drugs for the potential treatment of neurodegenerative diseases” (Bioorg Med Chem, 2013)

Experiments:
[1] = target: T1, Amine oxidase [flavin-containing] A (Homo sapiens, UniProt P21397); assay: Inhibition of human MAO-A
T1 sequence (P21397 whole entry): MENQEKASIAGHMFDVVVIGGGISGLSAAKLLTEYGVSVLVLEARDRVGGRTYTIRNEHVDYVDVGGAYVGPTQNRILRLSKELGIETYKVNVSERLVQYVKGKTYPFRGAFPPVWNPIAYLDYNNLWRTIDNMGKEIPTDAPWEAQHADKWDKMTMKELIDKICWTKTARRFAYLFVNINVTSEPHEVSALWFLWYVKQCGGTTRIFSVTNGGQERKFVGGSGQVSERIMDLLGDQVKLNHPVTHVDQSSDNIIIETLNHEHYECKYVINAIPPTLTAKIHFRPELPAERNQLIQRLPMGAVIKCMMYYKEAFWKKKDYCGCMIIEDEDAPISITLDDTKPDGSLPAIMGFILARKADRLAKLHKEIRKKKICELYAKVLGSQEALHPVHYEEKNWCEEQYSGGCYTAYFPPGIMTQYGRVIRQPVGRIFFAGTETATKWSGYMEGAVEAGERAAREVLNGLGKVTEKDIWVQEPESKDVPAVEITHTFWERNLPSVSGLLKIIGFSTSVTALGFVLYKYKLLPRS
Outline: (§1)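 Human MAO-A and MAO-B inhibition, screened first at a test concentration of 10 µM.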

[2] = target: T2, Adenosine receptor A1 (Homo sapiens, UniProt P30542); assay: Displacement of [3H]CCPA from human adenosine A1 receptor expressed in CHO cells; assay type: cell-based
T2 sequence (P30542 whole entry): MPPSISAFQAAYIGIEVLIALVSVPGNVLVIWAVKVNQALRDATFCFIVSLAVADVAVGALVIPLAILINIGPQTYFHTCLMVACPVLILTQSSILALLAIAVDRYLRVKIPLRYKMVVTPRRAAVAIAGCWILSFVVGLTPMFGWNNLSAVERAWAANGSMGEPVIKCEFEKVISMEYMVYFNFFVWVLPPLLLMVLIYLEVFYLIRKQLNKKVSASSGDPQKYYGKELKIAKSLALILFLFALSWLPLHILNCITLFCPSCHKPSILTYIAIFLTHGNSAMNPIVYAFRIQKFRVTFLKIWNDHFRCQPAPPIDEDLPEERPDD
Outline: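 Radioligand binding to human receptors recombinantly expressed in Chinese hamster ovary (CHO) cells. Results are Ki, or % inhibition of radioligand binding at the indicated concentration.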

[3] = target: T3, MAO-A (amine oxidase [flavin-containing] A) (Homo sapiens, UniProt P21397); assay: Inhibition of human MAO-A at 10 uM relative to control; outline: as §1
T3 sequence (P21397 whole entry): T1 sequence (P21397 whole entry)

[4] = target: T4, Adenosine receptor A2b (Homo sapiens) (UniProt P29275); assay: Displacement of [3H]PSB-603 from human adenosine A2B receptor relative to control; design: concentration or dose not given beside the values; details: concentration not given here
T4 sequence (whole entry): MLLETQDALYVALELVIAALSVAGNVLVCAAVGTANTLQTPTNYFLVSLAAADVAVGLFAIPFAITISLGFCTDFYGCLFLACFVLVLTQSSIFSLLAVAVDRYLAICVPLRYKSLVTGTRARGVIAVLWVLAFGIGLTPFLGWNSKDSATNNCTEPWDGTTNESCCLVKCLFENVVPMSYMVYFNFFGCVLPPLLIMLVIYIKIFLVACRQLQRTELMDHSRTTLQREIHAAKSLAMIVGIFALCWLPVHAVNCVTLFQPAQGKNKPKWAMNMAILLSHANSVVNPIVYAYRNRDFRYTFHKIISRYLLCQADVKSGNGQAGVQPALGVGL

[5] = target: T5, Adenosine receptor A1 (Rattus norvegicus, UniProt P25099); assay: Displacement of [3H]CCPA from adenosine A1 receptor in rat brain cortex; assay type: tissue-based
T5 sequence (P25099 whole entry): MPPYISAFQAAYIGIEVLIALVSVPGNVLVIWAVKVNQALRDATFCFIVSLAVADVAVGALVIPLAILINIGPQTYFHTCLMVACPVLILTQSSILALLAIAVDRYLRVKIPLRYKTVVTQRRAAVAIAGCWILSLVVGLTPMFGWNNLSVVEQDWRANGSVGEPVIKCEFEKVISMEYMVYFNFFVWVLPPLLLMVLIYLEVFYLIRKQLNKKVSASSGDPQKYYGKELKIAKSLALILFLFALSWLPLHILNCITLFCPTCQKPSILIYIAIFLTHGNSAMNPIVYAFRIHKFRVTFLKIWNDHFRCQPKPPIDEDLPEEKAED
Outline: (§2)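 Radioligand binding to rat A1 receptors in rat brain cortical membrane preparations. Values are given as Ki, or as % inhibition of radioligand binding at the indicated concentration.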

[6] = target: T6, Adenosine receptor A2b (Homo sapiens, UniProt P29275); assay: Displacement of [3H]PSB-603 from human adenosine A2B receptor
T6 sequence (P29275 whole entry): T4 sequence (whole entry)

[7] = target: Adenosine receptor A2a (Rattus norvegicus, UniProt P30543); assay: Displacement of [3H]MSX-2 from adenosine A2A receptor in rat brain striatum; assay type: tissue-based
Adenosine receptor A2a, sequence (P30543 whole entry): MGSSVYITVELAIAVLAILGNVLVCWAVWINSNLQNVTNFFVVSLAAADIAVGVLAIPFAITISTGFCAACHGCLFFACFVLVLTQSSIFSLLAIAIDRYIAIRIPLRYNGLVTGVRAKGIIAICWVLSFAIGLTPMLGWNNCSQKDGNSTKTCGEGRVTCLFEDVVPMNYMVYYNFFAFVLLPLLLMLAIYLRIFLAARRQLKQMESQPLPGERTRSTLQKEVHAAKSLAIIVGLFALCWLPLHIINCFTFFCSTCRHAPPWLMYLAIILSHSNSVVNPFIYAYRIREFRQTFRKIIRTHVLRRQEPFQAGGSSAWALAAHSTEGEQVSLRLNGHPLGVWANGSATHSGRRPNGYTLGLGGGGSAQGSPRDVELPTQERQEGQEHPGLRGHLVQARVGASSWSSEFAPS

[8] = target: T7, Adenosine receptor A3 (Homo sapiens, UniProt P0DMS8); assay: Displacement of [3H]PSB-11 from human adenosine A3 receptor expressed in CHO cells; assay type: cell-based
T7 sequence (P0DMS8 whole entry): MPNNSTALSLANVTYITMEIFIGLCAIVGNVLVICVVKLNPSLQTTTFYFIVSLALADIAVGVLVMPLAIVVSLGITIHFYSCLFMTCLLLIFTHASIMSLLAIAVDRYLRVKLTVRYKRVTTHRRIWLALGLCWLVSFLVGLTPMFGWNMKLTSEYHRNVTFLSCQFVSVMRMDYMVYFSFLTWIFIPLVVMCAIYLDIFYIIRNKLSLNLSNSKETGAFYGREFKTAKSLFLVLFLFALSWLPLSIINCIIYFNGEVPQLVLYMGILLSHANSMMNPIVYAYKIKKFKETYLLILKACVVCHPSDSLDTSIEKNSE

[9] = target: T8, Amine oxidase [flavin-containing] B (Homo sapiens, UniProt P27338); assay: Inhibition of human MAO-B
T8 sequence (P27338 whole entry): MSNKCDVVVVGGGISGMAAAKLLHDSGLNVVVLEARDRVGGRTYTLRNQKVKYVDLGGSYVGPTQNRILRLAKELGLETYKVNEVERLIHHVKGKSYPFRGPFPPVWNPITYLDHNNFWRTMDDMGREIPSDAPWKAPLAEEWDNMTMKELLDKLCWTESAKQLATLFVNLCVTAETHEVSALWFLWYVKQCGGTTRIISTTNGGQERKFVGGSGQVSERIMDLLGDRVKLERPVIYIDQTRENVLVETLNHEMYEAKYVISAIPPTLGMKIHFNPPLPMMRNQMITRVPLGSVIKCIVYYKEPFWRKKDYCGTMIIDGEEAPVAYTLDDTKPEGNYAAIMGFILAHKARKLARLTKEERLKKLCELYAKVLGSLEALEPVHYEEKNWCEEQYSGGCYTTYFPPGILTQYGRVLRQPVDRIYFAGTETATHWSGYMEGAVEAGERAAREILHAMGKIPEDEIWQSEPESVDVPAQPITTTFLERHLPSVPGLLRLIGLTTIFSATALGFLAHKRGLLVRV

[10] = target: T9, Adenosine receptor A3 (Homo sapiens) (UniProt P0DMS8); assay: Displacement of [3H]PSB-11 from human adenosine A3 receptor expressed in CHO cells relative to control; assay type: cell-based; design: concentration or dose not given beside the values; details: concentration not given here
T9 sequence (whole entry): T7 sequence (P0DMS8 whole entry)

[11] = target: T10, Adenosine receptor A1 (Rattus norvegicus) (UniProt P25099); assay: Displacement of [3H]CCPA from adenosine A1 receptor in rat brain cortex relative to control; assay type: tissue-based; design: concentration or dose not given beside the values; details: concentration not given here; outline: as §2
T10 sequence (whole entry): T5 sequence (P25099 whole entry)

[12] = target: T11, MAO-B (amine oxidase [flavin-containing] B) (Homo sapiens, UniProt P27338); assay: Inhibition of human MAO-B at 10 uM relative to control; outline: as §1
T11 sequence (P27338 whole entry): T8 sequence (P27338 whole entry)

| Compound | IC50 [1] [µM] | Ki [2] [µM] | inhibition at 10 µM [3] [%] | inhibition [4] [%] | Ki [5] [µM] | Ki [6] [µM] | Ki [7] [µM] | Ki [8] [µM] | IC50 [9] [µM] | inhibition [10] [%] | inhibition [11] [%] | inhibition at 10 µM [12] [%] |
| --- | --- | --- | --- | --- | --- | --- | --- | --- | --- | --- | --- | --- |
| CCn1c(=O)c2c(nc3n2CCCN3C2CCCCC2)n(CC)c1=O | > 10 | 1.04 | -3 | 3 | 0.321 | > 1 | 1.7 | > 10 | 3.72 | 37 |  |  |
| CCn1c(=O)c2c(nc3n2CCCN3CCc2cc(OC)c(OC)c(OC)c2)n(CC)c1=O |  |  |  | 6 | > 10 | > 1 | 3.87 | > 10 | > 10 | 24 | 14 | 25 |
| CCn1c(=O)c2c(nc3n2CCCN3CCc2ccc(OC)c(OC)c2)n(CC)c1=O | > 10 |  | 4 | 15 | > 10 | > 1 | 1.88 | > 10 | 5.87 | 32 | 35 |  |
| CCn1c(=O)c2c(nc3n2CCCN3c2cccc(OC)c2)n(CC)c1=O | > 10 |  | 4 | 21 | 1.24 | > 1 | 5.37 | 6.8 | 6.39 |  |  |  |
| CCCn1c(=O)c2c(nc3n2CCCN3CC(=O)N2CCN(Cc3ccccc3)CC2)n(CCC)c1=O |  |  |  | 0 | > 1.5 | > 1 | 8.22 | > 1 | > 10 | 28 | 17 | 15 |
| C#CCn1c(=O)c2c(nc3n2CCCN3Cc2cccnc2)n(C)c1=O |  |  |  | 1 | 1.83 | > 0.3 | 6.22 | > 1 | > 10 | 4 |  | 21 |
| Cn1c(=O)c2c(nc3n2CCCN3CC(=O)N2CCN(Cc3ccc(Cl)cc3)CC2)n(C)c1=O |  |  |  |  | > 1.5 | > 1 | 9.42 | > 10 | > 10 | 23 | -1 | 30 |
| CCn1c(=O)c2c(nc3n2CCCN3c2ccc(F)cc2)n(CC)c1=O |  | 6.65 |  | 11 | 0.545 | > 1 | 1.88 | > 10 | 10 | 29 |  | 48 |

Second part, the compound after the results:

| IC50 [1] [µM] | Ki [2] [µM] | inhibition at 10 µM [3] [%] | inhibition [4] [%] | Ki [5] [µM] | Ki [6] [µM] | Ki [7] [µM] | Ki [8] [µM] | IC50 [9] [µM] | inhibition [10] [%] | inhibition [11] [%] | inhibition at 10 µM [12] [%] | Compound |
| --- | --- | --- | --- | --- | --- | --- | --- | --- | --- | --- | --- | --- |
| > 10 | 3.92 | 28 | 20 | 0.506 | > 1 | 1.83 | 3.03 | 3.26 |  |  |  | CCn1c(=O)c2c(nc3n2CCCN3CCc2ccccc2OC)n(CC)c1=O |
|  | 9.65 |  | 9 | 0.228 | > 1 | 2.04 | > 1 | > 10 | 28 |  | 30 | C#CCn1c(=O)c2c(nc3n2CCCN3c2cc(OC)cc(OC)c2)n(C)c1=O |
|  |  |  | 29 | > 10 | > 1 | 2.65 | 3.41 | > 10 |  | 31 | 33 | CCn1c(=O)c2c(nc3n2CCCN3CCc2cccc(OC)c2)n(CC)c1=O |
| > 10 | 10.2 | 11 | 7 | 0.555 |  | 3.03 |  | 10 |  |  | 50 | C#CCn1c(=O)c2c(nc3n2CCCN3Cc2ccc(OC)cc2)n(C)c1=O |
| > 10 |  | 5 | 17 | 5.22 | > 1 | 1.48 |  | 10 |  |  | 64 | C#CCn1c(=O)c2c(nc3n2CCCN3c2ccc(C(C)C)cc2)n(C)c1=O |
| > 10 |  | 23 |  |  |  |  |  |  |  |  |  | Cn1c(=O)c2c(nc(/C=C/c3cccc(Cl)c3)n2C)n(C)c1=O |
| > 10 |  | 10 | 5 | 4.01 | > 1 | 3.69 | > 10 | 0.0629 | 30 |  |  | Cn1c(=O)c2c(nc3n2CCCN3Cc2ccc(Cl)c(Cl)c2)n(C)c1=O |
|  |  |  | -2 | > 10 | > 1 | 0.723 | > 1 | > 10 | 5 | 18 | 29 | C#CCn1c(=O)c2c(nc3n2CCCN3CCc2cc(OC)c(OC)c(OC)c2)n(C)c1=O |
| > 10 |  | 15 | -4 | 4.42 | > 1 | 3.76 | > 10 | 4.96 | 33 |  |  | Cn1c(=O)c2c(nc3n2CCCN3c2cccc(Cl)c2)n(C)c1=O |
| > 10 |  | 5 | 15 | > 1.5 | > 1 | 7.31 | 0.541 | 2.98 |  | 23 |  | CCCn1c(=O)c2c(nc3n2CCCN3CC(=O)N2CCN(Cc3ccc(C(F)(F)F)cc3)CC2)n(CCC)c1=O |
